Results as given in ChEMBL document CHEMBL4699398, “The synthesis and biological evaluation of sanguinarine derivatives as anti-non-small cell lung cancer agents” (RSC Med Chem, 2020).
Calls of active or inactive are those of the source. No cut-off for these calls is given here.

Tests used:
[1] = test system: NCI-H1975; assay: Induction of apoptosis in human H1975 cells assessed as late apoptotic cells at 1 uM after 48 hrs by Annexin V-FITC/7-AAD staining based flow cytometric method (reference value: 4.63 %); assay type: functional
[2] = test system: NCI-H1975; assay: Induction of apoptosis in human H1975 cells assessed as necrotic cells at 1 uM after 48 hrs by Annexin V-FITC/7-AAD staining based flow cytometric method (reference value: 0.85 %); assay type: functional
[3] = test system: NCI-H1975; assay: Induction of apoptosis in human H1975 cells assessed as viable cells at 3 uM after 48 hrs by Annexin V-FITC/7-AAD staining based flow cytometric method (reference value: 88.02 %); assay type: functional; details: read-out: Activity
[4] = test system: NCI-H1975; assay: Induction of apoptosis in human H1975 cells assessed as increase in ROS production incubated for 20 mins by DCFH-DA staining based flow cytometry analysis; assay type: functional, cell-based; details: dose microM 0.3-3, time 20.0 min
How it was run: (§1)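 At 20 min after compound treatment, cells washed in PBS and loaded with 10 μM DCFH-DA in phenol red-free DMEM for 30 min at 37 °C in the dark; washed three times with PBS; DCF fluorescence of ROS-positive cells measured by flow cytometry with excitation at 488 nm.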

[5] = test system: A549; assay: Induction of cell cycle arrest in human A549 cells assessed as accumulation in G2/M phase at 3 uM incubated for 24 hrs by […] propidium iodide staining based flow cytometry (reference value: 22.46 %); assay type: functional
[6] = test system: NCI-H1975; assay: Antiproliferative activity against human H1975 cells assessed as inhibition of cell growth incubated for 72 hrs by CCK-8 assay; details: NCI-H1975, 72 h
[7] = test system: NCI-H1975; assay: Induction of cell cycle arrest in human H1975 cells assessed as accumulation in G2/M phase at 0.3 uM incubated for 24 hrs by […] propidium iodide staining based flow cytometry (reference value: 21.00 %); assay type: functional
[8] = test system: A549; assay: Induction of apoptosis in human A549 cells assessed as necrotic cells at 1 uM after 48 hrs by Annexin V-FITC/7-AAD staining based flow cytometric method (reference value: 0.70 %); assay type: functional
[9] = test system: NCI-H1975; assay: Induction of apoptosis in human H1975 cells assessed as early apoptotic cells at 3 uM after 48 hrs by Annexin V-FITC/7-AAD staining based flow cytometric method (reference value: 6.50 %); assay type: functional
[10] = test system: A549; assay: Induction of cell cycle arrest in human A549 cells assessed as accumulation in G2/M phase at 0.3 uM incubated for 24 hrs by […] propidium iodide staining based flow cytometry (reference value: 22.46 %); assay type: functional
[11] = test system: NCI-H1975; assay: Induction of cell cycle arrest in human H1975 cells assessed as accumulation in S phase at 0.3 uM incubated for 24 hrs by […] propidium iodide staining based flow cytometry (reference value: 14.13 %); assay type: functional
[12] = test system: A549; assay: Induction of apoptosis in human A549 cells assessed as increase in ROS production incubated for 20 mins by DCFH-DA staining based flow cytometry analysis; assay type: functional, cell-based; details: dose microM 0.3-3, time 20.0 min; how it was run: as §1
[13] = test system: NCI-H1975; assay: Induction of apoptosis in human H1975 cells assessed as increase in cleaved PARP level at 0.1 to 3 uM after 24 hrs by Western blot analysis; assay type: functional, cell-based; details: dose microM 0.1-3, time 24.0 hrs
How it was run: (§2)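 After treatment, cells harvested and lysed in RIPA buffer; equal protein loaded on 12% SDS-PAGE and transferred to PVDF; blocked in 5% milk 2 h at room temperature; primary antibodies (AKT, p-AKT, cleaved caspase-3, cleaved caspase-9, PARP; GAPDH loading control) overnight at 4 °C; HRP secondaries 2 h at room temperature; chemiluminescent detection.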

[14] = test system: A549; assay: Antiproliferative activity against human A549 cells assessed as inhibition of cell growth incubated for 72 hrs by CCK-8 assay; details: A549, 72 h
[15] = test system: NCI-H1975; assay: Induction of apoptosis in human H1975 cells assessed as necrotic cells at 3 uM after 48 hrs by Annexin V-FITC/7-AAD staining based flow cytometric method (reference value: 0.85 %); assay type: functional
[16] = test system: A549; assay: Induction of apoptosis in human A549 cells assessed as increase in phosphorylated Akt level at 0.1 to 3 uM incubated for 24 hrs by Western blot analysis; assay type: functional, cell-based; details: dose microM 0.1-3, time 24.0 hrs; how it was run: as §2
[17] = test system: NCI-H1975; assay: Induction of cell cycle arrest in human H1975 cells assessed as accumulation in G2/M phase at 1 uM incubated for 24 hrs by […] propidium iodide staining based flow cytometry (reference value: 21.00 %); assay type: functional
[18] = test system: A549; assay: Induction of apoptosis in human A549 cells assessed as increase in cleaved PARP level at 0.1 to 3 uM after 24 hrs by Western blot analysis; assay type: functional, cell-based; details: dose microM 0.1-3, time 24.0 hrs; how it was run: as §2
[19] = test system: NCI-H1975; assay: Induction of apoptosis in human H1975 cells assessed as early apoptotic cells at 1 uM after 48 hrs by Annexin-V-FITC/7-AAD staining based flow cytometric method (reference value: 6.50 %); assay type: functional
[20] = test system: A549; assay: Induction of apoptosis in human A549 cells assessed as early apoptotic cells at 0.3 uM after 48 hrs by Annexin V-FITC/7-AAD staining based flow cytometric method (reference value: 3.26 %); assay type: functional
[21] = test system: NCI-H1975; assay: Induction of apoptosis in human H1975 cells assessed as increase in Akt level at 0.1 to 3 uM incubated for 24 hrs by Western blot analysis; assay type: functional, cell-based; details: dose microM 0.1-3, time 24.0 hrs; how it was run: as §2
[22] = test system: A549; assay: Induction of apoptosis in human A549 cells assessed as viable cells at 1 uM after 48 hrs by Annexin V-FITC/7-AAD staining based flow cytometric method (reference value: 93.10 %); assay type: functional; details: read-out: Activity
[23] = test system: A549; assay: Induction of cell cycle arrest in human A549 cells assessed as accumulation in S phase at 3 uM incubated for 24 hrs by […] propidium iodide staining based flow cytometry (reference value: 14.16 %); assay type: functional
[24] = test system: A549; assay: Induction of apoptosis in human A549 cells assessed as necrotic cells at 0.3 uM after 48 hrs by Annexin V-FITC/7-AAD staining based flow cytometric method (reference value: 0.70 %); assay type: functional
[25] = test system: NCI-H1975; assay: Induction of cell cycle arrest in human H1975 cells assessed as accumulation in S phase at 3 uM incubated for 24 hrs by […] propidium iodide staining based flow cytometry (reference value: 14.13 %); assay type: functional
[26] = test system: A549; assay: Induction of cell cycle arrest in human A549 cells assessed as accumulation in G0/G1 phase at 3 uM incubated for 24 hrs by […] propidium iodide staining based flow cytometry (reference value: 63.11 %); assay type: functional
[27] = test system: A549; assay: Induction of apoptosis in human A549 cells assessed as late apoptotic cells at 3 uM after 48 hrs by Annexin V-FITC/7-AAD staining based flow cytometric method (reference value: 2.94 %); assay type: functional
[28] = test system: NCI-H1975; assay: Induction of cell cycle arrest in human H1975 cells assessed as accumulation in S phase at 1 uM incubated for 24 hrs by […] propidium iodide staining based flow cytometry (reference value: 14.13 %); assay type: functional
[29] = test system: NCI-H1975; assay: Induction of apoptosis in human H1975 cells assessed as late apoptotic cells at 0.3 uM after 48 hrs by Annexin V-FITC/7-AAD staining based flow cytometric method (reference value: 4.63 %); assay type: functional

IC50 [6]: 1160 nM
IC50 [14]: 1790 nM
SMILES: CN1c2c(ccc3cc4c(cc23)OCO4)-c2ccc3c(c2C1N1CCOCC1)OCO3 (centres undefined)
Activity [1]: 19.17%
Activity [2]: 2.8%
viability at 3 µM [3]: 1.8%
Activity [4]: Dose-dependent effect
Activity [5]: 13.56%
Activity [7]: 23.51%
Activity [8]: 4.23%
Activity [9]: 3.11%
Activity [10]: 20.27%
Activity [11]: 14.07%
Activity [12]: Dose-dependent effect
Activity [13]: Active
Activity [15]: 4.59%
Activity [16]: Active
Activity [17]: 19.67%
Activity [18]: Active
Activity [19]: 10.59%
Activity [20]: 4.92%
Activity [21]: Active
viability at 1 µM [22]: 78.3%
Activity [23]: 15.07%
Activity [24]: 8.73%
Activity [25]: 8.75%
Activity [26]: 71.21%
Activity [27]: 93.73%
Activity [28]: 12.43%
Activity [29]: 5.55%
